We go through eight molecules from ChEMBL document CHEMBL1137839, “Potent antitumor N-mustard derivatives of 9-anilinoacridine, synthesis and antitumor evaluation” (Bioorg Med Chem Lett, 2004).

For one data set, the system named is CCRF-CEM. Description: Concentration required for growth inhibition of human lymphoblastic leukemic cell line (CCRF-CEM) was determined. The data set is classed as functional, cell-based. In short, it runs like this: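 Leukemic CCRF-CEM cells and their vinblastine-resistant (CCRF-CEM/VBL) and taxol-resistant (CCRF-CEM/taxol) sublines were incubated for 72 h. Growth inhibition was read by XTT assay and expressed as IC50. For the resistant sublines, fold resistance was calculated relative to the parent CCRF-CEM IC50.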

The test system of another data set is HCT-116. Kind of data set: Concentration required for growth inhibition of human HCT116 colon tumor cell line […] was determined. Type of data set: functional, cell-based.
The nature of data set [1]: Concentration required for growth inhibition of taxol resistant human lymphoblastic leukemic cell line (CCRF-CEM/taxol) was determined. The data set is classed as functional, cell-based. In outline: (§1)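 Drug-resistant human lymphoblastic leukemia sublines (vinblastine-resistant CCRF-CEM/VBL; taxol-resistant CCRF-CEM/taxol). Growth inhibition measured by XTT assay after 72 h incubation, reported as IC50.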

Data set [2] can be described thus: Concentration required for growth inhibition of vinblastine resistant human lymphoblastic leukemic cell line (CCRF-CEM/VBL) was determined. The data set is classed as functional, cell-based. In outline:
as §1

The subject of the next data set is A549. Kind of data set: Concentration required for growth inhibition of […] was determined. The data set is classed as functional, cell-based. To be noted: Homo sapiens.
Data set [3] in a line: Average tumor size of human mammary carcinoma (MX-1) xenograft in mice on 20th day of administration (dose = 1-2 mg/kg). To be noted: mouse, in vivo. Type of data set: organism-based. In outline:
(§2)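 Human MX-1 breast carcinoma xenografts in nude mice (n = 3) with tumors established on Day 0. Dosing was iv, 1–2 mg/kg Q3D × 7, beginning D11 at tumor size 80–120 mm3. Tumor size was tracked in mm3, and mice were sacrificed when tumors exceeded 3500 mm3.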

The test system of data set [4] is Mus musculus. Description: Average change in body weight of mice bearing human mammary carcinoma (MX-1) xenograft on 14th day of administration (dose = 1-2 mg/kg). The data set is classed as functional. In outline: (§3)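 Nude mice (n = 3) bearing human MX-1 mammary carcinoma xenografts (Day 0). Intravenous treatment started on D11, when tumors were 80–120 mm3, at 1–2 mg/kg on a Q3D × 7 schedule. Body weight was taken as total body weight minus tumor weight. Animals with excessive tumor burden (>3500 mm3) were sacrificed.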

For data set [5], the system named is Mus musculus. Description: Average change in body weight of mice bearing human mammary carcinoma (MX-1) xenograft on 23th day of administration (dose = 1-2 mg/kg). The data set is classed as functional. In short, it runs like this:
as §3

A short description of data set [6]: Average tumor size of human mammary carcinoma (MX-1) xenograft in mice on 17th day of administration (dose = 1-2 mg/kg). The note with it: mouse, in vivo. Type of data set: organism-based. In short, it runs like this:
as §2

Data set [7] deals with Mus musculus. Description: Average change in body weight of mice bearing human mammary carcinoma (MX-1) xenograft on 17th day of administration (dose = 1-2 mg/kg). Type of data set: functional. In short, it runs like this:
as §3

Data set [8] has as its system Mus musculus. Kind of data set: Average change in body weight of mice bearing human mammary carcinoma (MX-1) xenograft on 26th day of administration (dose = 1-2 mg/kg). The data set is classed as functional. In outline: as §3
Data set [9] can be described thus: Average tumor size of human mammary carcinoma (MX-1) xenograft in mice on 23th day of administration (dose = 1-2 mg/kg). Type of data set: organism-based. The note with it: mouse, in vivo. In outline: as §2
Data set [10] concerns Mus musculus. Description: Average change in body weight of mice bearing human mammary carcinoma (MX-1) xenograft on 20th day of administration (dose = 1-2 mg/kg). Type of data set: functional. In outline:
as §3

For `Cc1cccc2c(Nc3cccc(OCCN(CCCl)CCCl)c3)c3cccc(C(=O)NCCN(C)C)c3nc12`, the IC50 in the data set with CCRF-CEM came to 3 nM.

With `CC(=O)O[C@H]1C(=O)[C@@]2(C)[C@H]([C@H](OC(=O)c3ccccc3)[C@]3(O)C[C@H](OC(=O)[C@H](O)[C@@H](NC(=O)c4ccccc4)c4ccccc4)C(C)=C1C3(C)C)[C@]1(OC(C)=O)CO[C@@H]1C[C@@H]2O` [PACLITAXEL], the IC50 came out at 2.6 nM in the data set on HCT-116; 140 nM in [1]; 1620 nM in [2]; 1.5 nM in the data set on CCRF-CEM; 2.9 nM in the data set with A549.

As to `OCc1cc(Nc2c3ccccc3nc3ccccc23)cc(OCCN(CCCl)CCCl)c1`, the T/C in [3] stood at 0.17; in data set [6], 0.37; in data set [9], 0.14. Besides, the IC50 in the data set on HCT-116 stood at 5.5 nM; in data set [1], 30 nM; in data set [2], 7.5 nM; with CCRF-CEM, 7 nM; in the data set with A549 it was 5.6 nM. In addition, the Weight in the data set with Mus musculus [4] is listed as 1.2 g; with Mus musculus [5] it was -3 g; in the data set with Mus musculus [7], -1.4 g; with Mus musculus [8], -3.9 g; with Mus musculus [10], -3 g.

Take `Cc1cccc2c(Nc3ccc(OCCN(CCCl)CCCl)cc3)c3cccc(C(=O)NCCN(C)C)c3nc12`: the IC50 in the data set with CCRF-CEM stood at 770 nM.

In the data set on CCRF-CEM, `ClCCN(CCCl)CCOc1cccc(Nc2c3ccccc3nc3ccccc23)c1` yielded an IC50 of 90 nM.

As for `CC[C@]1(O)C[C@@H]2CN(CCc3c([nH]c4ccccc34)[C@@](C(=O)OC)(c3cc4c(cc3OC)N(C)[C@H]3[C@@](O)(C(=O)OC)[C@H](OC(C)=O)[C@]5(CC)C=CCN6CC[C@]43[C@@H]65)C2)C1` [VINBLASTINE], the IC50 in the data set with HCT-116 is 8.7 nM; in data set [1], 29 nM; in data set [2], 540 nM; in the data set with CCRF-CEM, 1.2 nM; with A549, 9.9 nM.

As to `ClCCN(CCCl)CCOc1ccc(Nc2c3ccccc3nc3ccccc23)cc1`, the results for the IC50 (in data set [1]; in [2]; with CCRF-CEM) were 60 nM, 60 nM and 20 nM, respectively.

For the molecule `Nc1cc(CO)cc(Nc2c3ccccc3nc3ccccc23)c1`, the IC50 in data set [1] came to 600 nM; in data set [2] it was 1600 nM; with CCRF-CEM, 750 nM; in the data set with A549, 47 nM.
